This is a sample that favours compounds with a hit; in the whole collection about 2.8% have one here.
NPY2 pot ag – human NPY-Y2 potentiation or agonism, primary screen. cells expressing NPY-Y2, potentiator/agonist read-out. 0.45% of 220,000 active. activation, % at 3.6 µM. P49146; in the data active = activation above about 27%;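 note: cells stimulated with NPY near EC25 plus isoproterenol at EC100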
NPY Y1 blocker – blocks the human neuropeptide Y Y1 receptor. P25929. HEK293-CNG Y1 cells, membrane potential fluorescence; NPY at EC95, then isoproterenol. inhibition, % at 3.6 µM. 1% of 200,000 active. AID 1040;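 active = inhibition above the campaign mean inhibition of all tested compounds plus 3 SD, cut at about 20% in these data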
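System: HEK293 cells with Y1 receptor plus CNG channel / Probe or stimulus: NPY 25 nM then isoproterenol 1 µM plus Ro 20-1724 25 µM / Compound: one concentration, 3.6 µM, in 0.4% DMSO / Schedule: compound incubation 1 h at room temperature, readout 45 min post-stimulation / Measured by: membrane potential fluorescence / Read-out: % inhibition of NPY effect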
Measles CPE – protection of cells from measles virus; protection (pct of control), % at 4 µM; Measles virus-infected cells, CPE protection, absorbance; 1.5% of 140,000 active; in the data active = protection mostly above about 24%, no sharp cut-off; inactive = mostly below about 26%
NPY1 pot ag – human NPY-Y1 potentiation or agonism, primary screen; activation, % at 3.6 µM; P25929; 0.37% of 220,000 active; NPY-Y1 expressing cells, potentiator/agonist activation; in the data active = activation above about 33%, passing the limit was not always enough;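 note: cells stimulated with NPY at EC10 then isoproterenol at EC100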
Mdm2 ligase inh – blocks human Mdm2 ubiquitin ligase activity; Q00987; cell-based MDM2 ubiquitination luciferase reporter, 2 h; 0 = plate control, 100 = twice control, blank-subtracted; signal enhancement, % at 5 µM; 0.11% of 210,000 active;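 active = signal enhancement of 30% or more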;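 note: luminescence tracks abundance of the self-degrading MDM2-luciferase fusion protein; higher signal means inhibition of MDM2 E3 ligase activity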
Target sequence (Q00987 whole entry, looked up, the tested form may be a part): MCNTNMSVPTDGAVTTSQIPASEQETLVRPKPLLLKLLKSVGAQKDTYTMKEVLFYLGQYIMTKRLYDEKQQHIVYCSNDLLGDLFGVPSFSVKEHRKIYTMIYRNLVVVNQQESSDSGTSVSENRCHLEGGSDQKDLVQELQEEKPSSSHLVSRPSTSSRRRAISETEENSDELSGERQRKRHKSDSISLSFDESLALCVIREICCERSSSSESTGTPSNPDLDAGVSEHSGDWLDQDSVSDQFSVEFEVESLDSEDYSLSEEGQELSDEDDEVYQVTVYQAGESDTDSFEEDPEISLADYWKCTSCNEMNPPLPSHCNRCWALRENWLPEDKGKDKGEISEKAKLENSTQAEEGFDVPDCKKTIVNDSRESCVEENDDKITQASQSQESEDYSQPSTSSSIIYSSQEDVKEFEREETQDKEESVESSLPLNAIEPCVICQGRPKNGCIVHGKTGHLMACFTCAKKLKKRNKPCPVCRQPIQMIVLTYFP
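System: stable MDM2–luciferase fusion reporter cells / Input: 2000 cells seeded into each well / Schedule: 4 h settle plus 2 h compound, 37 °C / Compound: single-point 5 µM / Buffer or medium: cells held in DMEM / Benchmarks: control and blank well means / Evaluation: percent signal gain over controls, blank-subtracted / Measured by: luciferase luminescence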
NPY Y2 blocker – antagonists of human neuropeptide Y receptor Y2. P49146. NPY-Y2 expressing cells, antagonist mode. inhibition, % at 2.7 µM. 0.99% of 140,000 active. AID 793; in the data active = inhibition above about 17%
Each line names hits and unclear results; the compound was inactive in the other large screens.

O=C(Nc1ccc2ccccc2c1)C(c1ccccc1)C1CCCC1 (stereo unspecified)	NPY Y1 blocker 33.1, NPY Y2 blocker 22.3
CCOC(=O)Cn1c(S(=O)(=O)Cc2ccc(F)cc2)nc(-c2ccccc2)c1-c1ccccc1	NPY Y1 blocker 38, Measles CPE 52, NPY Y2 blocker 26
O=C(COc1ccccc1)n1nc(-c2ccc(Cl)cc2)nc1NCc1ccco1	Measles CPE 40
Cc1ccc(NCC(O)C(O)C(O)CO)c(N=Nc2ccccc2)c1C (stereo unspecified)	NPY2 pot ag 98, NPY1 pot ag 99 (no result: NPY Y1 blocker, Measles CPE, Mdm2 ligase inh, NPY Y2 blocker)
Cc1ccc(C(=O)N/C(=C\c2ccc(-c3ccc(Cl)cc3)o2)C(=O)NCCCN(C)C)cc1	NPY Y1 blocker 21.2 (no result: Measles CPE, NPY Y2 blocker)
O=c1nc2ccccc2c(NS(=O)(=O)c2ccccc2)n1-c1ccccc1	none
N#Cc1c(NC(=O)CSc2ccccn2)oc(-c2ccccc2)c1-c1ccccc1	NPY Y1 blocker 38, Measles CPE 33, NPY Y2 blocker 21
Cc1cccc2cc(C#N)c(NCCNS(=O)(=O)c3ccc4c(c3)OCCO4)nc12	none
Cc1ccc(-c2nc3ncccc3o2)cc1NC(=O)c1cc2ccccc2o1	NPY Y1 blocker 22, NPY Y2 blocker 20
COc1ccc(/C=C/C(=O)c2ccc(O)cc2)cc1COc1ccc(F)cc1	none
CN=c1scc(-c2ccccc2F)n1/N=C/c1ccc[nH]1	none (no result: Measles CPE, NPY Y2 blocker)
CCOC(=O)Cn1c(-c2nonc2NC(=O)c2ccccc2F)nc2ccccc21	Measles CPE 50
C=C(C)c1nc(N)nc(N)n1	none
CC1(C)Cc2noc(N)c2C(C)(C)N1OC(=O)c1cccs1	none
Cc1ccccc1C(=O)Nc1ccc(C(=O)N/N=C/c2ccc(O)c(Br)c2)cc1	none (no result: Measles CPE, NPY Y2 blocker)
OC(COCc1cccs1)CN1CCN(c2cccc(Cl)c2)CC1 (stereo unspecified)	Measles CPE 54
CN(C)S(=O)(=O)c1ccc(N)c([N+](=O)[O-])c1	none (no result: NPY Y1 blocker, Measles CPE, NPY Y2 blocker)
CCOc1ccc(C2NC(=O)C(C#N)=C(S)N2c2ccc(C)cc2)cc1OC (stereo unspecified)	none
Cc1nn(CCC(=O)NNC(=S)NCC(C)C)c(C)c1Br	Measles CPE 33
Cc1ccc(NS(=O)(=O)c2ccc(NC(=O)c3cccs3)cc2)c(C)c1	none
CCOC(=O)Nc1nc(-c2ccc(Cl)cc2Cl)cs1	none
CCOc1ccc(OCC(O)CNC2CCN(Cc3ccccc3)CC2)cc1 (stereo unspecified)	NPY Y1 blocker 30, NPY Y2 blocker 19
OC(COC(c1ccccc1)c1ccccc1)CN1CCOCC1 (stereo unspecified)	none (no result: Measles CPE, NPY Y2 blocker)
CCc1ccc(OCC(=O)NC(NC(=S)Nc2ccccc2C)C(Cl)(Cl)Cl)cc1 (stereo unspecified)	NPY Y1 blocker 21.1, NPY Y2 blocker 18.6
O=C(Oc1ccc2ccccc2c1Br)N1CCCCCC1	Measles CPE 47
CC(C)Oc1ccc(C(CC(=O)NCc2ccco2)c2ccccc2)cc1 (stereo unspecified)	Measles CPE 24
CCCc1nc2ccccc2c(=O)n1CC(=O)c1ccccc1	none (no result: Measles CPE, NPY Y2 blocker)
O=C(Nc1ccccc1)c1cc2ccc3ccccc3c2s1	none (no result: NPY Y1 blocker, Measles CPE, NPY Y2 blocker)
CCOC(=O)Cn1c(=O)oc2cc(S(=O)(=O)NC3CCCc4ccccc43)ccc21 (stereo unspecified)	NPY2 pot ag 37.3, NPY1 pot ag 62.6
Cc1ccccc1OCC(O)CN(Cc1ccccc1O)C1CCCCC1 (stereo unspecified)	NPY Y1 blocker 20 (no result: Measles CPE, NPY Y2 blocker)
O=C(Cc1n[nH]c(=O)c2ccccc12)OCC(=O)c1ccc2c(c1)OCCO2	none
COC(=O)c1nn(-c2ccc(Cl)cc2)c(=O)cc1Sc1ccccn1	Measles CPE 28
O=C(c1cccc(-c2ccc(O)cc2)c1)N1CCN(c2ccc(F)cc2)CC1	none (no result: Measles CPE, NPY Y2 blocker)
O=c1c(Cl)c(NCc2ccc(F)cc2)cnn1C12CC3CC(CC(C3)C1)C2	Measles CPE 35.9
Cc1ccc(S(=O)(=O)Nc2c3ccccc3nc(=O)n2-c2ccccc2)cc1	Measles CPE 35
O=[N+]([O-])c1ccccc1Nc1c2ccccc2nc2ccccc12	NPY2 pot ag 49, NPY1 pot ag 50 (no result: Measles CPE, NPY Y2 blocker)
CCOc1ccc(N(CC(=O)Nc2ccc(OC)cc2)S(C)(=O)=O)cc1	Measles CPE 48
O=C(N/N=C/c1ccccc1OCc1ccccc1)c1cccs1	none
O=C1CCC(C(=O)N(Cc2cccs2)C2(C(=O)NC3CCCCC3)CCCCC2)N1 (stereo unspecified)	none (no result: Measles CPE, NPY Y2 blocker)
C#CC[N+](C)(C)CCCCCCCCCCCC	none
Brc1ccc(N=C(c2ccccc2)c2ccncc2)cc1	none
Cc1cc(C)n2nc(NCc3cccc(Br)c3)nc2n1	none
O=C(CSc1nc2ccccc2o1)Nc1ccc(Cl)cc1	Measles CPE 26
Cc1cc(C)cc(NC(=S)NCCN(C2CCCCC2)C2CCCC2)c1	NPY Y1 blocker 21 (no result: Measles CPE, NPY Y2 blocker)
CCCCNC(=O)c1onc(CSc2cc(C)cc(C)c2)c1C(=O)O	none
CCOC(=O)c1cnc2ccc(OCC)cc2c1NCc1ccccc1OC	NPY Y1 blocker 27.3, NPY Y2 blocker 49.4
CCOc1ccc(C(C)=O)cc1Cn1nc(C(=O)O)c2ccccc2c1=O	Measles CPE 50
Cc1cc(C)n2nc(C(=O)NCc3ccccc3)nc2n1	none
COC(=O)c1c(C)[nH]c(C)c1-c1ccccc1Cl	none
CC(=O)Nc1cccc(-c2csc(NCc3ccco3)n2)c1	Measles CPE 27.2
Cc1nonc1OCCNCc1c(C(=O)N2CCCCCCC2)nc2ccc(Cl)cn12	none (no result: Measles CPE, NPY Y2 blocker)
CCOC(=O)Nc1csnn1	none (no result: NPY Y1 blocker, Measles CPE, Mdm2 ligase inh, NPY Y2 blocker)
CCCCC(CC)C(=O)N1CCN(C(=O)c2ccco2)CC1 (stereo unspecified)	none (no result: Measles CPE, NPY Y2 blocker)
Cn1ncc2c(Nc3ccc(-c4ccccc4)cc3)ncnc21	Measles CPE 75
CCOC(=O)c1c(-c2ccc(C)o2)csc1NC(=O)CN1CCOCC1	none
CCOCCCNC(=S)NNC(=O)CCn1nc(C)c(Br)c1C	Measles CPE 39
O=c1c2c3c(sc2nc2n1CCC2)CCC3	Measles CPE 35.8
C=C1CC(C)OC(c2ccccc2OCC(O)CN2CCCCC2)C1 (stereo unspecified)	NPY2 pot ag 70, NPY1 pot ag 75
Nc1ccccc1C(=O)N1CCCC1	none (no result: Measles CPE, NPY Y2 blocker)
Cc1ccc(C(C(=O)NC(C)(C)C)N(Cc2ccccc2)C(=O)c2snc(C(N)=O)c2N)o1 (stereo unspecified)	none (no result: Measles CPE, NPY Y2 blocker)
CCOC(=O)c1c(C(F)(F)C(F)(F)C(F)(F)C(F)(F)F)n[nH]c1C	none
CCC(OCC(O)CN1CCN(CCN2C(=O)c3cccc4cccc(c34)C2=O)CC1)c1ccccc1 (stereo unspecified)	none
O=C(Nc1cccc(Cl)c1)c1ccc2c(c1)SC1=NS(=O)(=O)CCN12	none (no result: Measles CPE, NPY Y2 blocker)
Cc1cc(C)cc(NC(=O)CSc2ccc(-c3cccs3)nn2)c1	Measles CPE 40.8
COc1ccc(Nc2nc(N3CCCC3)nc3ccccc23)c(OC)c1	NPY Y1 blocker 27, NPY Y2 blocker 21
COc1ccc2c(COC(=O)CNC(=O)C34CC5CC(CC(C5)C3)C4)cc(=O)oc2c1	none
COc1ccc2c(c1OC)C(=O)N(c1ccc(C)cc1)C2=O	none (no result: Measles CPE, NPY Y2 blocker)
O=C(NCCc1ccccc1)C1CCN(S(=O)(=O)c2cccc3nsnc23)CC1	Measles CPE 49.1
Cc1ccc(NC(=O)CCC(=O)NNC(=O)COc2cccc3ccccc23)c(C)c1	none
